Most compounds without a hit are left out; they make up all but 6.4% or so of the library.
H69AR inhibit: growth inhibitors of human H69AR lung tumor cells; AID 598; H69AR lung tumor viability, ATP luminescence, 72 h; hits give low values; actives 6% (n = 85,000); viability, % at 10 µM;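 active means viability at or below 40%; inactive means viability above 40%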;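 further: multidrug resistant small cell line overexpressing MRP-1 efflux transporter; 100% = mean luminescence of untreated control wells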
Fibroblast inh: blocks proliferation of human lung fibroblasts; LL 47 human lung fibroblast viability, ATP luminescence; hits give low values; actives 1.1% (n = 85,000); viability, % at 10 µM;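 active means viability at or below 50% in the single dose screen; inactive means viability above 50%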;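 further: compound exposure lasted 72 h before the ATP readout; 100% = median luminescence of untreated cell-only wells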
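Test system: LL 47 human lung fibroblasts; Quantity: 1,150 cells/well; Buffer or medium: IMEM plus 15% FBS; Dosing: tenfold compound dosing solution, DMSO at 0.1%; Timing: overnight cell rest, 72 h compound treatment at 37 °C; Detection: ATP-based CellTiter-Glo luminescent readout; Read-out basis: viability percentage against median untreated-cell control; Controls: cell-only wells, no compound.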
Ecoli WT expand: growth inhibitors of E. coli BW25113 wild type; OD600 absorbance; growth inhibition, % at 100 µM; actives 0.15% (n = 98,000); AID 710;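 active means growth inhibition above about 50% at one test dose, limit read from the data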;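 further: growth measured after 20 h incubation at 37 °C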
Jurkat tox 60K: cytotoxic compounds reducing Jurkat cell viability. Jurkat E6.1 viability, ATP luminescence, 48 h. inhibition, % at 4 µM. actives 1.2% (n = 56,000). AID 463;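 active means inhibition above the mean inhibition of all tested compounds plus 3 SD, cut at about 28% in these data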
tolC growth inh: blocks growth of E. coli BW25113 tolC mutant. OD615. actives 2.2% (n = 65,000). growth inhibition, % at 10 µM (by protocol);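 active means growth inhibition at or above a cutoff equal to the mean over every tested compound plus 3 SD, cut at about 60% in these data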;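 further: growth measured after 20 h incubation at 37 °C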
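Test system – E. coli BW25113 ΔtolC::kan, tolC deletion mutant strain · Detection – OD at 615 nm · Buffer or medium – LB with kanamycin 50 µg/mL · Times – 20 h compound exposure of bacteria at 37 °C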
HUVEC prolif 384: blocks proliferation of human endothelial cells | HUVEC proliferation, CellTiter-Glo luminescence, 72 h; hits give low values | viability, % at 10 µM (by protocol) | actives 1.1% (n = 86,000);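 active means viability at or below 30%; inactive means viability above 30%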;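 further: 100% = median luminescence of DMSO-only cell control wells on each plate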
Active calls of the source: *; · = no result given.

SMILES	H69AR inhibit	Fibroblast inh	Ecoli WT expand	Jurkat tox 60K	tolC growth inh	HUVEC prolif 384
O=C(Nc1ccc(F)cc1)N(Cc1ccco1)Cc1cc2cc3c(cc2[nH]c1=O)OCO3	31*	94	0	-4	3	77
Cc1cc(C(=O)OC2CCOC2=O)c2ccccc2n1 (centres undefined)	85	101	-5	·	·	107
CCOC(=O)c1c(NC(=O)CSc2n[nH]c(CNc3ccccc3)n2)sc(C)c1C	31*	74	·	·	·	46
COC(=O)c1cc2nc(-c3ccccc3)cc(C)n2n1	89	100	24	6	-13	99
CC(C)CCNC(=O)CN(C(=O)CCC(=O)Nc1ccccn1)c1ccc2c(c1)OCCO2	89	95	·	·	·	90
COc1ccc(CCNC(=O)c2cnn(-c3ccc(C)c(C)c3)c2NC(=O)c2ccco2)cc1OC	78	107	-14	-2	7	95
O=C(CSc1nnc(-c2cccnc2)n1-c1ccccc1)Nc1ccccn1	94	106	2	0	-23	90
Cc1nn(-c2ccccc2)c(Cl)c1C(=O)N1CCN(c2ncnc3c2cnn3-c2ccccc2)CC1	34*	55	-9	-1	17	2.7*
COc1ccc(OC)c(C2CC(=O)c3c([nH]c(C(=O)OC(C)C)c3C)C2)c1 (centres undefined)	28*	56	-6	98*	31	31
CCOC(=O)C(CCCOc1ccccc1C)C(=O)OCC	114	100	-8	·	·	109
CCOc1cc(/C=C(/C#N)c2ccc(F)cc2)ccc1OCc1ccc(C(=O)O)o1	82	·	-10	6	82*	87
Cn1cccc1-c1nc2ccc(NC(=O)c3ccc([N+](=O)[O-])cc3)cc2[nH]1	33*	92	-5	·	·	90
CCOc1ccc(Nc2cc(C)nc(-n3nc(C)cc3C)n2)cc1	·	·	10	99*	72*	·
COc1ccc2cc(CN(Cc3cccnc3)Cc3nnnn3Cc3ccccc3)c(=O)[nH]c2c1	·	91	-6	5	31	96
CCOc1c(OC)cccc1C1CC(=O)Nc2cc3c(cc21)OCCO3 (centres undefined)	15*	96	-11	9	20	77
COc1nc(OC)nc(N2CCCCCC2)n1	86	94	·	·	·	96
CC(C)(C)C(=O)CNS(=O)(=O)c1ccc(S(=O)(=O)NC2CCCC2)cc1	89	100	5	2	-16	100
CCn1nc(NC(=O)c2ccco2)c2cc3ccccc3nc21	86	109	-1	·	19	95
O=C(Nc1nnc(CCN2CCCCC2)s1)C1CCCCC1	92	101	-4	-10	-28	102
C[C@]12CCC(=O)C=C1CC[C@@H]1[C@@H]2C(=O)C[C@@]2(C)[C@H]1CC[C@]2(O)C(=O)CO	101	96	·	·	-7	108
CCOC(=O)c1[nH]c(C)c(C(=O)Nc2ccc(C)c(Cl)c2)c1C	32*	79	-11	6	-12	62
CCn1c2ccccc2c2cc(NC(=O)CSc3nnc(-c4ccc(OC)c(OC)c4)n3N)ccc21	22*	107	8	·	·	83
O=C(Oc1ccc2c(=O)c(Cl)coc2c1)c1cccnc1	102	103	0	·	·	99
C/C(=C\C(=O)c1ccncc1)Nc1ccccc1O	23*	94	8	19	-13	108
CCn1cc(C(=O)OCc2ccccc2)c(=O)c2ccc(C)nc21	76	101	31	5	56	107
SMILES	H69AR inhibit	Fibroblast inh	Ecoli WT expand	Jurkat tox 60K	tolC growth inh	HUVEC prolif 384
Cc1cccc(/C(N)=N/OC(=O)N2c3ccccc3Sc3ccccc32)c1	·	·	12	·	·	·
CN(Cc1ccccc1)c1ncnc2c1cnn2-c1ccccc1	91	102	-15	·	92*	109
CC1CC(C)CN(S(=O)(=O)c2ccc(C(=O)NCCCn3ccnc3)cc2)C1 (centres undefined)	2.7*	15*	-6	101*	-5	79
O=C(CCSc1nnc2scc(-c3ccccc3)n12)NCc1ccc2c(c1)OCO2	81	103	3	-6	31	100
CCC(C)(C)n1nnnc1C(c1ccc(O)c(OC)c1)N1CCc2ccccc2C1 (centres undefined)	34*	87	4	·	·	94
CCN(CC)CCN1C(=O)c2oc3ccccc3c(=O)c2C1c1cccc(Br)c1 (centres undefined)	37*	101	-5	-2	-1	101
O=C(O)C1CCN(c2nc(-c3ccccc3)nc3c2oc2ccccc23)CC1	19*	93	9	-3	42	79
Cc1nnc(SCC(=O)Nc2sccc2C(N)=O)n1Cc1ccccc1	63	·	-1	-6	-8	99
CCOc1cc(C(=O)CSc2nnc(CNc3ccc(Cl)cc3)o2)ccc1NC(=O)CC	0.2*	64	0	6	0	1.7*
Cc1ccc(NC(=O)c2ccc(-c3nn(C)c(=O)c4ccccc34)cc2)cc1	35*	106	-3	·	·	67
CCCn1c(=N)n(CC(=O)c2ccco2)c2ccccc21	86	90	2	-5	5	94
O=C(Oc1ccc(F)cc1C(=O)/C=C/c1cccs1)c1cccc([N+](=O)[O-])c1	3.0*	64	-24	·	·	60
CCOC(=O)Cc1c(C)nc2c(-c3ccc(OC)cc3)c(C)nn2c1C	23*	77	-11	·	·	71
Cc1onc(-c2ccccc2)c1C(=O)Nc1nnc(N2CCCCCC2)s1	84	103	-5	-9	22	103
COC(=O)c1[nH]c2cccc(OC)c2c1NC(=O)CN1CC2(C)CC1CC(C)(C)C2 (centres undefined)	66	98	-4	1	62*	69
COc1cccc(C2=CC(c3cccs3)n3nnnc3N2)c1 (centres undefined)	15*	62	3	·	·	55
O=C(c1cnn2c1NC(c1ccco1)CC2C(F)(F)F)N1CCN(c2cccc(Cl)c2)CC1 (centres undefined)	14*	88	-5	10	57	58
Cc1cc(C)c(C(=O)c2ccc(C(=O)NC(C)(C)C)cc2)c(C)c1	99	96	-7	·	·	90
CCn1cc(C(=O)NCc2ccc(Cl)cc2)c(=O)c2cc(S(=O)(=O)N3CCOCC3)ccc21	30*	90	6	2	4	86
N#C/C(C(N)=O)=C1/CCc2ccccc2N1	106	120	5	·	·	101
CCOC(=O)/C(=N\Nc1ccc(Cl)cc1)c1csc(Nc2ccccc2)n1	·	·	1	·	·	·
CCCC(C)NC(=O)C1CCN(S(=O)(=O)c2ccccc2)CC1 (centres undefined)	84	94	-5	·	·	88
Cc1cc(=O)[nH]c(SCC(=O)C23CC4CC(CC(C4)C2)C3)c1C#N	18*	101	-8	3	70*	77
O=C(CSc1nnc(-c2cccnc2)n1-c1ccccc1)Nc1ccc2c(c1)OCO2	35*	87	-6	-2	-18	96

Bioassay records deposited in PubChem BioAssay by several laboratories.
